Results reported in ChEMBL document CHEMBL4152188, “Design, synthesis and biological evaluation of C(4) substituted monobactams as antibacterial agents against multidrug-resistant Gram-negative bacteria” (Eur J Med Chem, 2018).
Values after ≈ are worked out from the molar mass of the structure shown.

Experiments:
Format in all cases: functional
Escherichia coli [1] = assay: Antibacterial activity against extended-spectrum beta-lactamase producing Escherichia coli isolate 212648 after 18 hrs by CLSI broth microdilution method; conditions: isolate 212648, 18 h
Escherichia coli [2] = assay: Selectivity index, ratio of MIC for against extended-spectrum beta-lactamase producing Escherichia coli isolate 208687 to MIC for extended-spectrum beta-lactamase producing Escherichia coli isolate 208687 in presence of BPL
Escherichia coli [3] = assay: Antibacterial activity against Escherichia coli isolate 210737 after 18 hrs by CLSI broth microdilution method; conditions: isolate 210737, 18 h
Escherichia coli [4] = assay: Antibacterial activity against extended-spectrum beta-lactamase producing Escherichia coli isolate 208687 after 18 hrs by CLSI broth microdilution method; conditions: isolate 208687, 18 h
Escherichia coli [5] = assay: Antibacterial activity against extended-spectrum beta-lactamase producing Escherichia coli isolate 208687 after 18 hrs in presence of BPL by CLSI broth microdilution method; conditions: isolate 208687, 18 h
Procedure, shortened: (§1)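 CLSI broth microdilution against clinical isolates (ESBL E. coli, KPC-2 MDR K. pneumoniae, IMP-4 MDR P. aeruginosa; five per species). Iron limitation: Mueller-Hinton broth supplemented with 16 mg/liter 2,2'-bipyridyl to complex iron and induce iron uptake systems. Read-out: MIC.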

Escherichia coli [6] = assay: Antibacterial activity against Escherichia coli isolate 210737 after 18 hrs in presence of BPL by CLSI broth microdilution method; conditions: isolate 210737, 18 h; procedure, shortened: as §1
Escherichia coli [7] = assay: Selectivity index, ratio of MIC for against Escherichia coli isolate 210737 to MIC for Escherichia coli isolate 210737 in presence of BPL
Escherichia coli [8] = assay: Antibacterial activity against extended-spectrum beta-lactamase producing Escherichia coli isolate 212648 after 18 hrs in presence of BPL by CLSI broth microdilution method; conditions: isolate 212648, 18 h; procedure, shortened: as §1
Escherichia coli [9] = assay: Selectivity index, ratio of MIC for against extended-spectrum beta-lactamase producing Escherichia coli isolate 212648 to MIC for extended-spectrum beta-lactamase producing Escherichia coli isolate 212648 in presence of BPL
Escherichia coli [10] = assay: Antibacterial activity against extended-spectrum beta-lactamase producing Escherichia coli isolate 209285 after 18 hrs by CLSI broth microdilution method; conditions: isolate 209285, 18 h
Escherichia coli [11] = assay: Antibacterial activity against extended-spectrum beta-lactamase producing Escherichia coli isolate 209285 after 18 hrs in presence of BPL by CLSI broth microdilution method; conditions: isolate 209285, 18 h; procedure, shortened: as §1
Escherichia coli [12] = assay: Selectivity index, ratio of MIC for against extended-spectrum beta-lactamase producing Escherichia coli isolate 209285 to MIC for extended-spectrum beta-lactamase producing Escherichia coli isolate 209285 in presence of BPL
Escherichia coli [13] = assay: Antibacterial activity against extended-spectrum beta-lactamase producing Escherichia coli isolate 106342 after 18 hrs by CLSI broth microdilution method; conditions: isolate 106342, 18 h
Escherichia coli [14] = assay: Antibacterial activity against extended-spectrum beta-lactamase producing Escherichia coli isolate 106342 after 18 hrs in presence of BPL by CLSI broth microdilution method; conditions: isolate 106342, 18 h; procedure, shortened: as §1
Escherichia coli [15] = assay: Selectivity index, ratio of MIC for against extended-spectrum beta-lactamase producing Escherichia coli isolate 106342 to MIC for extended-spectrum beta-lactamase producing Escherichia coli isolate 106342 in presence of BPL
Klebsiella pneumoniae [16] = assay: Antibacterial activity against KPC-2 producing Klebsiella pneumoniae isolate 212423 after 18 hrs by CLSI broth microdilution method; conditions: isolate 212423, 18 h
Klebsiella pneumoniae [17] = assay: Antibacterial activity against KPC-2 producing Klebsiella pneumoniae isolate 212423 after 18 hrs in presence of BPL by CLSI broth microdilution method; conditions: isolate 212423, 18 h; procedure, shortened: as §1
Klebsiella pneumoniae [18] = assay: Selectivity index, ratio of MIC for against KPC-2 producing Klebsiella pneumoniae isolate 212423 to MIC for against KPC-2 producing Klebsiella pneumoniae isolate 212423 in presence of BPL
Klebsiella pneumoniae [19] = assay: Antibacterial activity against KPC-2 producing Klebsiella pneumoniae isolate 209632 after 18 hrs by CLSI broth microdilution method; conditions: isolate 209632, 18 h
Klebsiella pneumoniae [20] = assay: Antibacterial activity against KPC-2 producing Klebsiella pneumoniae isolate 209632 after 18 hrs in presence of BPL by CLSI broth microdilution method; conditions: isolate 209632, 18 h; procedure, shortened: as §1
Klebsiella pneumoniae [21] = assay: Selectivity index, ratio of MIC for against KPC-2 producing Klebsiella pneumoniae isolate 209632 to MIC for against KPC-2 producing Klebsiella pneumoniae isolate 209632 in presence of BPL
Klebsiella pneumoniae [22] = assay: Antibacterial activity against KPC-2 producing Klebsiella pneumoniae isolate 209735 after 18 hrs by CLSI broth microdilution method; conditions: isolate 209735, 18 h
Klebsiella pneumoniae [23] = assay: Antibacterial activity against KPC-2 producing Klebsiella pneumoniae isolate 209735 after 18 hrs in presence of BPL by CLSI broth microdilution method; conditions: isolate 209735, 18 h; procedure, shortened: as §1
Klebsiella pneumoniae [24] = assay: Selectivity index, ratio of MIC for against KPC-2 producing Klebsiella pneumoniae isolate 209735 to MIC for against KPC-2 producing Klebsiella pneumoniae isolate 209735 in presence of BPL
Klebsiella pneumoniae [25] = assay: Antibacterial activity against KPC-2 producing Klebsiella pneumoniae isolate 212232 after 18 hrs by CLSI broth microdilution method; conditions: isolate 212232, 18 h
Klebsiella pneumoniae [26] = assay: Antibacterial activity against KPC-2 producing Klebsiella pneumoniae isolate 212232 after 18 hrs in presence of BPL by CLSI broth microdilution method; conditions: isolate 212232, 18 h; procedure, shortened: as §1
Klebsiella pneumoniae [27] = assay: Selectivity index, ratio of MIC for against KPC-2 producing Klebsiella pneumoniae isolate 212232 to MIC for against KPC-2 producing Klebsiella pneumoniae isolate 212232 in presence of BPL
Klebsiella pneumoniae [28] = assay: Antibacterial activity against KPC-2 producing Klebsiella pneumoniae isolate 212229 after 18 hrs by CLSI broth microdilution method; conditions: isolate 212229, 18 h
Klebsiella pneumoniae [29] = assay: Antibacterial activity against KPC-2 producing Klebsiella pneumoniae isolate 212229 after 18 hrs in presence of BPL by CLSI broth microdilution method; conditions: isolate 212229, 18 h; procedure, shortened: as §1
Klebsiella pneumoniae [30] = assay: Selectivity index, ratio of MIC for against KPC-2 producing Klebsiella pneumoniae isolate 212229 to MIC for against KPC-2 producing Klebsiella pneumoniae isolate 212229 in presence of BPL
Pseudomonas aeruginosa [31] = assay: Antibacterial activity against IMP-4 producing Pseudomonas aeruginosa isolate 212886 after 18 hrs by CLSI broth microdilution method; conditions: isolate 212886, 18 h
Pseudomonas aeruginosa [32] = assay: Antibacterial activity against IMP-4 producing Pseudomonas aeruginosa isolate 212886 after 18 hrs in presence of BPL by CLSI broth microdilution method; conditions: isolate 212886, 18 h; procedure, shortened: as §1
Pseudomonas aeruginosa [33] = assay: Selectivity index, ratio of MIC for against IMP-4 producing Pseudomonas aeruginosa isolate 212886 to MIC for against IMP-4 producing Pseudomonas aeruginosa isolate 212886 in presence of BPL
Pseudomonas aeruginosa [34] = assay: Antibacterial activity against IMP-4 producing Pseudomonas aeruginosa isolate 209471 after 18 hrs by CLSI broth microdilution method; conditions: isolate 209471, 18 h
Pseudomonas aeruginosa [35] = assay: Antibacterial activity against IMP-4 producing Pseudomonas aeruginosa isolate 209471 after 18 hrs in presence of BPL by CLSI broth microdilution method; conditions: isolate 209471, 18 h; procedure, shortened: as §1
Pseudomonas aeruginosa [36] = assay: Selectivity index, ratio of MIC for against IMP-4 producing Pseudomonas aeruginosa isolate 209471 to MIC for against IMP-4 producing Pseudomonas aeruginosa isolate 209471 in presence of BPL
Pseudomonas aeruginosa [37] = assay: Antibacterial activity against IMP-4 producing Pseudomonas aeruginosa isolate 208247 after 18 hrs by CLSI broth microdilution method; conditions: isolate 208247, 18 h
Pseudomonas aeruginosa [38] = assay: Antibacterial activity against IMP-4 producing Pseudomonas aeruginosa isolate 208247 after 18 hrs in presence of BPL by CLSI broth microdilution method; conditions: isolate 208247, 18 h; procedure, shortened: as §1
Pseudomonas aeruginosa [39] = assay: Selectivity index, ratio of MIC for against IMP-4 producing Pseudomonas aeruginosa isolate 208247 to MIC for against IMP-4 producing Pseudomonas aeruginosa isolate 208247 in presence of BPL
Pseudomonas aeruginosa [40] = assay: Antibacterial activity against IMP-4 producing Pseudomonas aeruginosa isolate 209321 after 18 hrs by CLSI broth microdilution method; conditions: isolate 209321, 18 h
Pseudomonas aeruginosa [41] = assay: Antibacterial activity against IMP-4 producing Pseudomonas aeruginosa isolate 209321 after 18 hrs in presence of BPL by CLSI broth microdilution method; conditions: isolate 209321, 18 h; procedure, shortened: as §1
Pseudomonas aeruginosa [42] = assay: Selectivity index, ratio of MIC for against IMP-4 producing Pseudomonas aeruginosa isolate 209321 to MIC for against IMP-4 producing Pseudomonas aeruginosa isolate 209321 in presence of BPL
Pseudomonas aeruginosa [43] = assay: Antibacterial activity against IMP-4 producing Pseudomonas aeruginosa isolate 207272 after 18 hrs by CLSI broth microdilution method; conditions: isolate 207272, 18 h
Pseudomonas aeruginosa [44] = assay: Antibacterial activity against IMP-4 producing Pseudomonas aeruginosa isolate 207272 after 18 hrs in presence of BPL by CLSI broth microdilution method; conditions: isolate 207272, 18 h; procedure, shortened: as §1
Pseudomonas aeruginosa [45] = assay: Selectivity index, ratio of MIC for against IMP-4 producing Pseudomonas aeruginosa isolate 207272 to MIC for against IMP-4 producing Pseudomonas aeruginosa isolate 207272 in presence of BPL

- MIC (Escherichia coli [1]): 1 mg/L (≈ 1.78 µM)
- MIC (Escherichia coli [3]): 0.5 mg/L (≈ 0.892 µM)
- MIC (Escherichia coli [4]): 0.5 mg/L (≈ 0.892 µM)
- MIC (Escherichia coli [5]): 0.25 mg/L
- MIC (Escherichia coli [6]): 0.5 mg/L
- MIC (Escherichia coli [8]): 0.25 mg/L
- MIC (Escherichia coli [10]): 0.5 mg/L (≈ 0.892 µM)
- MIC (Escherichia coli [11]): 0.125 mg/L
- MIC (Escherichia coli [13]): 0.5 mg/L (≈ 0.892 µM)
- MIC (Escherichia coli [14]): 0.25 mg/L
- MIC (Klebsiella pneumoniae [16]): 0.5 mg/L (≈ 0.892 µM)
- MIC (Klebsiella pneumoniae [17]): 0.25 mg/L
- MIC (Klebsiella pneumoniae [19]): 4 mg/L (≈ 7.14 µM)
- MIC (Klebsiella pneumoniae [20]): 1 mg/L
- MIC (Klebsiella pneumoniae [22]): 16 mg/L (≈ 28.5 µM)
- MIC (Klebsiella pneumoniae [23]): 4 mg/L
- MIC (Klebsiella pneumoniae [25]): 4 mg/L (≈ 7.14 µM)
- MIC (Klebsiella pneumoniae [26]): 0.5 mg/L
- MIC (Klebsiella pneumoniae [28]): 0.5 mg/L (≈ 0.892 µM)
- MIC (Klebsiella pneumoniae [29]): 0.125 mg/L
- MIC (Pseudomonas aeruginosa [31]): 16 mg/L (≈ 28.5 µM)
- MIC (Pseudomonas aeruginosa [32]): 16 mg/L
- MIC (Pseudomonas aeruginosa [34]): 16 mg/L (≈ 28.5 µM)
- MIC (Pseudomonas aeruginosa [35]): 8 mg/L
- MIC (Pseudomonas aeruginosa [37]): 8 mg/L (≈ 14.3 µM)
- MIC (Pseudomonas aeruginosa [38]): 8 mg/L
- MIC (Pseudomonas aeruginosa [40]): 16 mg/L (≈ 28.5 µM)
- MIC (Pseudomonas aeruginosa [41]): 16 mg/L
- MIC (Pseudomonas aeruginosa [43]): 8 mg/L (≈ 14.3 µM)
- MIC (Pseudomonas aeruginosa [44]): 8 mg/L
Compound: COC[C@@H]1[C@H](NC(=O)/C(=N\OC(c2cc(=O)c(O)cn2O)C(C)C)c2csc(N)n2)C(=O)N1S(=O)(=O)O (stereo not given in full)
- Selectivity Index (Escherichia coli [2]): 2
- Selectivity Index (Escherichia coli [7]): 1
- Selectivity Index (Escherichia coli [9]): 4
- Selectivity Index (Escherichia coli [12]): 4
- Selectivity Index (Escherichia coli [15]): 2
- Selectivity Index (Klebsiella pneumoniae [18]): 2
- Selectivity Index (Klebsiella pneumoniae [21]): 4
- Selectivity Index (Klebsiella pneumoniae [24]): 4
- Selectivity Index (Klebsiella pneumoniae [27]): 8
- Selectivity Index (Klebsiella pneumoniae [30]): 4
- Selectivity Index (Pseudomonas aeruginosa [33]): 1
- Selectivity Index (Pseudomonas aeruginosa [36]): 2
- Selectivity Index (Pseudomonas aeruginosa [39]): 1
- Selectivity Index (Pseudomonas aeruginosa [42]): 1
- Selectivity Index (Pseudomonas aeruginosa [45]): 1
